Results on five compounds are retold here after PMC6868502 (Journal of natural products, 2018).

Read-outs that look alike come from different tables or passages of the source.

Data set [1] can be described thus: Liver microsome stability. Format: in vitro ADME. (Liver microsomes are a subcellular fraction often used to study metabolism.)
The next data set can be described thus: Plasma protein binding. Format: in vitro ADME.
Data set [2] deals with GM18453 skin fibroblast cell line (I1061T mutation on both alleles of NPC1). Nature of the data set: Filipin staining of unesterified cholesterol in NPC1 mutant fibroblasts. Format: cell-based, human. Conditions: GM18453 cells; for concentration at which the lowest filipin area/cell is achieved: dose range 1 nM to 5 μM; for concentration giving significant rescue of cholesterol accumulation (as low as): filipin fluorescence images.

A further data set is described as follows: Pharmacokinetics in mice. Format: in vivo. The conditions noted are these: mice dosed at 2 mg/kg.
Another data set concerns Caco-2 cell line. Nature of the data set: Caco-2 permeability. Format: in vitro ADME. (Caco-2 monolayers are a common model of the intestinal barrier.)
In data set [3] the test system is NPC1 protein in GM18453 fibroblasts. Nature of the data set: NPC1 protein expression, Western blot after endoglycosidase H treatment. Format: cell-based, human. The conditions noted are these: 48 hours; for levels of the 250 kDa NPC1 isoform: SAHA 5 μM or GEX1A 50 nM. On the technique in general: In western blotting, separated proteins are transferred to a membrane and probed.

The next data set can be described thus: Aqueous solubility. Format: physicochemical.
Data set [4] relates to NPC1 protein in GM18453 fibroblasts. Put plainly: NPC1 protein expression, Western blot after peptide:N-glycosidase F treatment. Format: cell-based, human. Conditions: 48 hours. In short, it runs like this: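 NPC1-mutant GM18453 fibroblasts exposed for 48 h at 37°C, 5% CO2 to test compound (50 nM), SAHA (5 μM) or 0.1% v/v DMSO, then lysed in RIPA with protease inhibitors. Lysate (25 μg) digested with PNGase F (1000 U) in SDS, DTT and Tris-HCl pH 8, overnight (~18 h) at 37°C. Immunoblot with rabbit anti-NPC1, ECL on film. Densitometry normalised to actin, relative to DMSO; four independent experiments; SD; t-test.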

Another data set concerns histone acetylation. The conditions noted are these: cited from earlier work.
In data set [5] the test system is low-density lipoprotein (LDL) receptor. Conditions: ref 5; cited from earlier work.
Data set [6] deals with GM18453 skin fibroblast cell line (I1061T mutation on both alleles of NPC1). Conditions: several NPC1 mutant cell lines, including GM18453; cited from earlier work.
Data set [7] deals with GM18407 fibroblast cell line (NPC1 R404Q, M1142T). Nature of the data set: Filipin staining of cholesterol accumulation in GM18407 fibroblasts. Format: cell-based, human. The conditions noted are these: GM18407 cells, even at high concentrations.
Data set [8] shares this test system. The conditions noted are these: GM18407 cells; cited from earlier work.

On to `CO[C@H]([C@@H](C)[C@H]1O[C@]1(C)C[C@H](C)/C=C/C=C(\C)[C@H]1O[C@@H](CC(=O)O)CC[C@@H]1C)[C@@H](C)O` [Compound 1, GEX1A], for which the “stability in liver microsomes” value in data set [1] is “quite stable”. Besides, in “Plasma protein binding”, the “plasma protein binding profile” value is on record as “excellent plasma protein binding profile”. Besides, the “effects on cell and nuclei shape (cellular toxicity)” value in data set [2] (5 μM) is “detrimental effects on cell and nuclei shape”. Moreover, in data set [2] (48 hours), the “concentration at which the lowest filipin area/cell is achieved” value worked out at 50 nM and the “concentration giving significant rescue of cholesterol accumulation (as low as)” value (from here on “concentration giving significant rescue”) was found to be 50 nM. Moreover, the half-life entry in “Pharmacokinetics in mice” is listed as “long half-life”. In the data set with Caco-2 cell line (Caco-2), the permeability entry is reported as “reasonably permeable”. In addition, the efflux entry with Caco-2 cell line (Caco-2 cell line) is “no evidence of efflux”. In [3] (GEX1A 50 nM, vs DMSO), the “expression of the 180 kDa NPC1 species” value was “increases the expression of the 180 kDa species”. Also, in data set [3] (vs DMSO), the “levels of the 250 kDa NPC1 isoform” value was “did not cause a significant increase”. Besides, the aqueous solubility result in the data set “Aqueous solubility” is “exceptional aqueous solubility”. The “expression of the highly glycosylated 180 kDa NPC1 isoform” value in data set [4] (GEX1A 50 nM, PNGase F experiment) is “clear increase”. Besides, in [4] (GEX1A 50 nM, PNGase F, vs DMSO), the “level of NPC1 protein expression including both the 250 and 120 kDa isoforms” value was “significant increase”. Also, the “effect on histone acetylation” value in the data set with histone acetylation (ref 5) is given as “does not affect histone acetylation”. Further, in the data set with histone acetylation (ref 32), the “effect on histone acetylation” value is on record as “no effect on histone acetylation”. For the same compound, the “expression of the LDL receptor” value in data set [5] was “increased expression”.
As to `COC(=O)C[C@H]1CC[C@H](C)[C@@H](/C(C)=C/C=C/[C@@H](C)C[C@@]2(C)O[C@@H]2[C@H](C)[C@@H](OC)[C@@H](C)O)O1` [Compound 2, Methyl 2-((2R,5S,6S)-6-((S,2E,4E)-7-((2R,3R)-3-((2R,3R,4R)-4-hydroxy-3-methoxypentan-2-yl)-2-methyloxiran-2-yl)-6-methylhepta-2,4-dien-2-yl)-5-methyltetrahydro-2H-pyran-2-yl) acetate], in data set [2] (48 hours), the “concentration at which the lowest filipin area/cell is achieved” value is recorded as 50 nM and the “concentration giving significant rescue” value is given as 50 nM.
As to `COC(=O)C[C@H]1CC[C@H](C)[C@@H](/C(C)=C/C=C/[C@@H](C)C[C@@]2(C)O[C@@H]2[C@H](C)[C@@H](OC)[C@@H](C)OC(C)=O)O1` [Compound 3, Methyl 2-((2R,5S,6S)-6-((S,2E,4E)-7-((2R,3R)-3-((2R,3R,4R)-4-acetoxy-3-methoxypentan-2-yl)-2-methyloxiran-2-yl)-6-methylhepta-2,4-dien-2-yl)-5-methyltetrahydro-2H-pyran-2-yl) acetate], in [2] (48 hours), the “concentration at which the lowest filipin area/cell is achieved” value amounted to 50 nM and the “concentration giving significant rescue” value amounted to 50 nM.
On to `COC(=O)C[C@H]1CC[C@H](C)[C@@H](/C(C)=C/C=C/[C@@H](C)C[C@@]2(C)O[C@@H]2[C@H](C)[C@@H](OC)C(C)=O)O1` [Compound 4, Methyl 2-((2R,5S,6S)-6-((S,2E,4E)-7-((2R,3R)-3-((2S,3R)-3-methoxy-4-oxopentan-2-yl)-2-methyloxiran-2-yl)-6-methylhepta-2,4-dien-2-yl)-5-methyltetrahydro-2H-pyran-2-yl)acetate], for which the “cholesterol clearance compared to vehicle treatment” value in data set [2] (50 nM, 48 hours, filipin) is given as “Some cholesterol clearance”.
On to `O=C(CCCCCCC(=O)Nc1ccccc1)NO` [SAHA, suberoylanilide hydroxamic acid, reference compound], for which the “reversal of cholesterol accumulation in NPC1 mutant cell lines” value in data set [6] is given as “effective in reversing cholesterol accumulation”. The “rescue of the disease phenotype (cholesterol accumulation)” value in [7] is on record as “neither SAHA nor compounds 1 – 4 were able to effectively rescue the disease phenotype”. Further, the “levels of the 250 kDa NPC1 isoform” value in data set [3] (vs DMSO) was “increases the expression of the larger (250 kDa) isoform”; in data set [4] (SAHA 5 μM, PNGase F experiment, vs DMSO) it was “moderate increase”. For the same compound, in [3] (SAHA 5 μM, Endo H, densitometry vs DMSO), the “increase in the levels of total NPC1 protein” value is “approximately twofold”. Also, the “effect on lysosomal cholesterol accumulation” value in data set [8] is reported as “no effect on lysosomal cholesterol accumulation”.
